Laboratory results taken from ChEMBL document CHEMBL4725393, “Prodrug Strategies to Improve the Solubility of the HCV NS5A Inhibitor Pibrentasvir (ABT-530)” (J Med Chem, 2020).
Values after ≈ are worked out from the molar mass of the structure shown.

Legend:
[1] = Aqueous solubility of compound at pH 2; format: physicochemical
[2] = Apparent permeability in MDCK cells; format: ADME, cell-based, Canis lupus familiaris; conditions: dog
[3] = Protein binding in human plasma; format: ADME, cell-free; conditions: read-out: PPB (converted)
[4] = Aqueous solubility of compound at pH 7; format: physicochemical
[5] = Permeability by PAMPA; format: ADME
[6] = Lipophilicity, logD of compound; format: physicochemical; conditions: octanol/water
[7] = Solubility in FeSSIF at pH 5; format: physicochemical
In short: (§1)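 For equilibrium solubility, excess solid was added to 3–4 mL of medium, in triplicate. Suspension pH was read after equilibration. Solids were removed by centrifugation at 4000 rpm at 25 °C, and the supernatant was passed through a 0.45 µm filter, discarding the first 2 mL. The filtrate was quantified by HPLC against standard curves.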

[8] = Equilibrium solubility of compound at pH 7.4 incubated for 24 to 48 hrs by HPLC analysis; format: physicochemical; conditions: buffer, time 24-48 hrs; in short: as §1
[9] = AUC in beagle dog at 40 mg, po measured up to 24 hrs; format: ADME, organism-based, Canis lupus familiaris; design: route oral, dose 40 mg, time <=24; conditions: in vivo
In short: (§2)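 The dose equalled 40 mg PIB after adjustment for prodrug MW. Food was returned at 12 h. K2EDTA plasma was sampled at 0.25–24 h. Cmax is in ng/mL and AUC in ng·h/mL.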

[10] = Cmax in CD1 mouse at 3 mg/kg, po measured up to 24 hrs; format: ADME, organism-based; design: route oral, dose 3 mg/kg, time <=24; conditions: in vivo
In short: (§3)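 CD-1 mice, fed ad libitum, were dosed orally at a prodrug-MW-adjusted dose equal to 3 mg/kg PIB, as a solution or suspension. Serial K2EDTA blood samples were taken from 0.25 to 24 h. Plasma was separated by centrifugation and kept frozen. PIB and prodrug levels were reported as Cmax (ng/mL) and AUC (ng·h/mL).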

[11] = Cmax in beagle dog assessed as pibrentasvir1 level at 40 mg, po measured up to 24 hrs; format: ADME, organism-based, Canis lupus familiaris; design: route oral, dose 40 mg, time <=24; conditions: in vivo; in short: as §2
[12] = AUC in beagle dog assessed as pibrentasvir1 level at 40 mg, po measured up to 24 hrs; format: ADME, organism-based, Canis lupus familiaris; design: route oral, dose 40 mg, time <=24; conditions: in vivo; in short: as §2
[13] = AUC in CD1 mouse assessed as pibrentasvir1 level at 6 mg/kg, po measured up to 24 hrs; format: ADME, organism-based; design: route oral, dose 6 mg/kg, time <=24; conditions: in vivo
In short: (§4)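 CD-1 mice with free access to food and water received an oral gavage of prodrug or PIB at 10 mL/kg in 0.2% HPMC. The dose was adjusted for prodrug MW to equal 6 mg/kg PIB. K2EDTA blood was drawn at 0.25, 0.5, 1, 3, 6, 9, 12 and 24 h. Plasma was spun at 3200 x g for 5 min at ~4°C and stored below -15°C. PIB and prodrug were measured; AUC in ng·h/mL, Cmax in ng/mL.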

[14] = AUC in beagle dog at 40 mg, po dosed as phase 2 tablet measured up to 24 hrs; format: ADME, organism-based, Canis lupus familiaris; design: route oral, dose 40 mg, time <=24; conditions: in vivo
In short: (§5)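 Fasted beagle dogs received the 40 mg phase 2 PIB tablet (amorphous drug in polymer support), crushed for dosing.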

[15] = AUC in CD1 mouse at 6 mg/kg, po measured up to 24 hrs; format: ADME, organism-based; design: route oral, dose 6 mg/kg, time <=24; conditions: in vivo; in short: as §4
[16] = AUC in CD1 mouse at 3 mg/kg, po measured up to 24 hrs; format: ADME, organism-based; design: route oral, dose 3 mg/kg, time <=24; conditions: in vivo; in short: as §3
[17] = Equilibrium solubility of compound at pH 1 incubated for 24 to 48 hrs by HPLC analysis; format: physicochemical; conditions: buffer, time 24-48 hrs; in short: as §1
[18] = Cmax in beagle dog at 40 mg, po dosed as phase 2 tablet measured up to 24 hrs; format: ADME, organism-based, Canis lupus familiaris; design: route oral, dose 40 mg, time <=24; conditions: in vivo; in short: as §5
[19] = Cmax in CD1 mouse assessed as pibrentasvir1 level at 6 mg/kg, po measured up to 24 hrs; format: ADME, organism-based; design: route oral, dose 6 mg/kg, time <=24; conditions: in vivo; in short: as §4
[20] = AUC in cynomolgus monkey at 2 mg/kg, po measured up to 12 hrs; format: ADME, organism-based, Macaca fascicularis; design: route oral, dose 2 mg/kg, time <=12; conditions: in vivo
In short: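 Female cynomolgus monkeys were fasted overnight and dosed by gastric intubation with a suspension in 0.5% HPMC at 0.5 mL/kg. The dose was MW-adjusted to 2 mg/kg PIB equivalent, and food was returned at 4 h. Plasma was collected at intervals up to 12 h and assayed for PIB and prodrug to give AUC in ng·h/mL.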

[21] = Cmax in beagle dog at 40 mg, po measured up to 24 hrs; format: ADME, organism-based, Canis lupus familiaris; design: route oral, dose 40 mg, time <=24; conditions: in vivo; in short: as §2
[22] = Stability of compound at pH 7.4 assessed as prodrug remaining level at 125 ug/ml incubated for 3 hrs by HPLC analysis; format: physicochemical; conditions: buffer, pH 7.4, 3 h, at 125 µg/mL
[23] = Stability of compound at pH 1 assessed as prodrug remaining level at 125 ug/ml incubated for 24 hrs by HPLC analysis; format: physicochemical; conditions: buffer, pH 1, 24 h, at 125 µg/mL
In short: (§6)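 A DMSO stock of about 1.25 mg/mL was diluted into 0.1 N HCl (pH 1) or 50 mM phosphate buffer (pH 7.4), giving final concentrations of ~125 µg/mL prodrug and 10% DMSO. The solution was filtered and held at 37 °C in the HPLC autosampler, with injections at several times over 24 h. Percent remaining was calculated from prodrug peak area relative to t0.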

[24] = Stability of compound at pH 7.4 assessed as prodrug remaining level at 125 ug/ml incubated for 24 hrs by HPLC analysis; format: physicochemical; conditions: buffer, pH 7.4, 24 h, at 125 µg/mL; in short: as §6
[25] = Cmax in CD1 mouse assessed as pibrentasvir1 level at 3 mg/kg, po measured up to 24 hrs; format: ADME, organism-based; design: route oral, dose 3 mg/kg, time <=24; conditions: in vivo; in short: as §3
[26] = AUC in CD1 mouse assessed as pibrentasvir1 level at 3 mg/kg, po measured up to 24 hrs; format: ADME, organism-based; design: route oral, dose 3 mg/kg, time <=24; conditions: in vivo; in short: as §3

Question: Which results are given for `CC(C)(C)[C@@H]1NC(=O)O[C@@H]2CCC[C@H]2OC/C=C/C(F)(F)c2nc3ccccc3nc2O[C@@H]2C[C@@H](C(=O)N[C@]3(C(=O)NS(=O)(=O)C4(C)CC4)C[C@H]3C(F)F)N(C2)C1=O` [GLECAPREVIR]?
Answer: solubility [1]: < 100 µg/mL; Papp [2]: 1.4 ×10⁻⁶ cm/s; fraction unbound [3]: 0.025; solubility [4]: 300 µg/mL (≈ 358 µM); Papp [5]: 5.2 ×10⁻⁶ cm/s; logD [6]: 2.5; solubility [7]: 40 µg/mL (≈ 47.7 µM)

Question: What does the source list for `COC(=O)N[C@H](C(=O)N1CCC[C@H]1c1nc2cc([C@H]3CC[C@H](c4cc5nc([C@@H]6CCCN6C(=O)[C@@H](NC(=O)OC)[C@@H](C)OC)[nH]c5cc4F)N3c3cc(F)c(N4CCC(c5ccc(F)cc5)CC4)c(F)c3)c(F)cc2[nH]1)[C@@H](C)OC` [PIBRENTASVIR]?
Answer: solubility thermodynamic [8]: < 0.1 µg/mL; AUC at 24 h [9]: 3860 ng·h/mL; solubility [1]: 420 µg/mL (≈ 377 µM); Cmax [10]: 280 ng/mL; Cmax [11]: 339 ng/mL; Papp [2]: < 1 ×10⁻⁶ cm/s; AUC [12]: 3860 ng·h/mL; fraction unbound [3]: < 0.001; AUC [13]: 6720 ng·h/mL; solubility [4]: < 0.1 µg/mL; AUC [14]: 2730 ng·h/mL; AUC at 24 h [15]: 6720 ng·h/mL; AUC at 24 h [16]: 5170 ng·h/mL; logD [6]: 5.7; solubility thermodynamic [17]: 422 µg/mL (≈ 379 µM); Cmax [18]: 239 ng/mL; solubility [7]: 169 µg/mL (≈ 152 µM); Cmax [19]: 408 ng/mL; AUC at 12 h [20]: 166 ng·h/mL; Cmax [21]: 339 ng/mL

Question: With `COC(=O)N[C@H](C(=O)N1CCC[C@H]1c1nc2cc(F)c([C@H]3CC[C@H](c4cc5nc([C@@H]6CCCN6C(=O)[C@@H](NC(=O)OC)[C@@H](C)OC)n(C(=O)OCCCOP(=O)(O)O)c5cc4F)N3c3cc(F)c(N4CCC(c5ccc(F)cc5)CC4)c(F)c3)cc2[nH]1)[C@@H](C)OC` as the compound, how does the solubility thermodynamic [8] read?
Answer: 631 µg/mL (≈ 487 µM)

Question: What about the Cmax [11] of the same compound?
Answer: 196 ng/mL

Question: And the AUC [12]?
Answer: 2140 ng·h/mL

Question: What about the AUC [13] of the same compound?
Answer: 456 ng·h/mL

Question: What about the Stabilty [22] of the same compound?
Answer: < 20%

Question: What about the Stabilty [23] of the same compound?
Answer: 54%

Question: And the Stabilty [24]?
Answer: < 1%

Question: And the solubility thermodynamic [17]?
Answer: 23 µg/mL (≈ 17.8 µM)

Question: And the solubility [7]?
Answer: > 1000 µg/mL

Question: What about the Cmax [19] of the same compound?
Answer: 26 ng/mL

Question: Which solubility thermodynamic [8] does the source give for `COC(=O)N[C@H](C(=O)N1CCC[C@H]1c1nc2cc(F)c([C@H]3CC[C@H](c4cc5nc([C@@H]6CCCN6C(=O)[C@@H](NC(=O)OC)[C@@H](C)OC)n(COC(=O)[C@@H](NC(=O)/C=C/C(=O)O)C(C)C)c5cc4F)N3c3cc(F)c(N4CCC(c5ccc(F)cc5)CC4)c(F)c3)cc2[nH]1)[C@@H](C)OC` here?
Answer: < 0.2 µg/mL

Question: What about the AUC [13] of the same compound?
Answer: 231 ng·h/mL

Question: What about the Stabilty [23] of the same compound?
Answer: 97%

Question: What about the AUC at 24 h [15] of the same compound?
Answer: 354 ng·h/mL

Question: What about the Stabilty [24] of the same compound?
Answer: 67%

Question: And the solubility thermodynamic [17]?
Answer: 203 µg/mL (≈ 151 µM)

Question: What about the solubility [7] of the same compound?
Answer: 542 µg/mL (≈ 404 µM)

Question: What about the Cmax [19] of the same compound?
Answer: 15 ng/mL

Question: For `COC(=O)N[C@H](C(=O)N1CCC[C@H]1c1nc2cc(F)c([C@H]3CC[C@H](c4cc5c(cc4F)nc([C@@H]4CCCN4C(=O)[C@@H](NC(=O)OC)[C@@H](C)OC)n5COP(=O)(O)O)N3c3cc(F)c(N4CCC(c5ccc(F)cc5)CC4)c(F)c3)cc2[nH]1)[C@@H](C)OC`, which solubility thermodynamic [8] is on record?
Answer: > 4000 µg/mL

Question: And the AUC at 24 h [9]?
Answer: 93 ng·h/mL

Question: What about the Cmax [10] of the same compound?
Answer: 2.2 ng/mL

Question: And the Cmax [11]?
Answer: 152 ng/mL

Question: And the AUC [12]?
Answer: 1470 ng·h/mL

Question: What about the Stabilty [23] of the same compound?
Answer: 100%

Question: What about the Cmax [25] of the same compound?
Answer: 17 ng/mL

Question: What about the AUC at 24 h [16] of the same compound?
Answer: 12.6 ng·h/mL

Question: And the AUC [26]?
Answer: 278 ng·h/mL

Question: What about the Stabilty [24] of the same compound?
Answer: 100%

Question: What about the solubility thermodynamic [17] of the same compound?
Answer: > 4000 µg/mL

Question: What about the Cmax [21] of the same compound?
Answer: 20 ng/mL
